Experimental data taken from ChEMBL document CHEMBL4196178, “Structure-Based Drug Design of Potent Pyrazole Derivatives against Rhinovirus Replication” (J Med Chem, 2018).
Active and inactive are the calls of the source. No cut-off for these calls is given here.

Target: T1, VP1 capsid protein (Human rhinovirus sp.) (UniProt Q7T664)
T1 sequence (whole entry): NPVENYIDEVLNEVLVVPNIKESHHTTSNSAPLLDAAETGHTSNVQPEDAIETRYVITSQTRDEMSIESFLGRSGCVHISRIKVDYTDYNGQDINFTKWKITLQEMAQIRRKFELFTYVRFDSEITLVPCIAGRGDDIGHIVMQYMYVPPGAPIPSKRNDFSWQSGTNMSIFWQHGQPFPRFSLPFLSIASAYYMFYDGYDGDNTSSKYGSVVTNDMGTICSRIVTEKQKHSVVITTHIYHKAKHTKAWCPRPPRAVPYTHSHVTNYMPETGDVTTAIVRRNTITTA
Test: Inhibition of Rhinovirus B14 capsid infected in human HeLa Rh cells assessed as number of wells with full cytopathic effect at 4 times EC50 concentration after 3rd passage measured after 3 days by MTS assay relative to control
Format: cell-based
Design: scale not given: the % may be the effect or the level left
Conditions: not given
Method in brief: (§1)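 Confluent HeLa cells were infected with wild-type RV-B14 with compound present at 1x, 2x or 4x in vitro EC₅₀, n=4 wells. Supernatant was diluted 1:10 onto fresh HeLa cells with compound, for four passages. Value is percentage of wells with full CPE.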

SMILES	Activity
Cn1cc(-c2ccc(CC(O)c3ccc(-n4cncn4)cc3)c([N+](=O)[O-])c2)cn1 (racemic)	0%
Cc1cc(CCCOc2c(C)cc(-c3noc(C(F)(F)F)n3)cc2C)on1 [PLECONARIL]	25%

Test system: rhinovirus B14
Test: Antiviral activity against Rhinovirus B14 infected in human HeLa Rh cells assessed as reduction in viral replication at 1 uM administered at the time of infection measured after 8 hrs post infection by RT-qPCR analysis
Format: functional, organism-based
Conditions: not given
Method in brief: (§2)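 HeLa Rh cells adhered overnight, then given 1 µM compound 2 h before, at, or 2, 4 or 6 h after RV-B14 infection. Untreated infected cells served as controls. Cells lysed at 8 h post-infection, DNases heat-inactivated at 75 °C for 15 min. Intracellular viral RNA measured by SYBR one-step qRT-PCR against a gBlock standard series, reported as genome equivalents per sample.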

SMILES	Activity
Cn1cc(-c2ccc(CC(O)c3ccc(-n4cncn4)cc3)c([N+](=O)[O-])c2)cn1 (racemic)	Active
Cc1cc(CCCOc2c(C)cc(-c3noc(C(F)(F)F)n3)cc2C)on1 [PLECONARIL]	Active

Target: T1, VP1 capsid protein (Human rhinovirus sp.)
Test: Inhibition of Rhinovirus B14 capsid infected in human HeLa Rh cells assessed as number of wells with full cytopathic effect at 2 times EC50 concentration after 2nd passage measured after 3 days by MTS assay relative to control
Format: cell-based
Design: scale not given: the % may be the effect or the level left
Conditions: not given
Method in brief: as §1

SMILES	Activity
Cn1cc(-c2ccc(CC(O)c3ccc(-n4cncn4)cc3)c([N+](=O)[O-])c2)cn1 (racemic)	0%
Cc1cc(CCCOc2c(C)cc(-c3noc(C(F)(F)F)n3)cc2C)on1 [PLECONARIL]	0%

Target: T1, VP1 capsid protein (Human rhinovirus sp.)
Test: Inhibition of Rhinovirus B14 capsid infected in human HeLa Rh cells assessed as number of wells with full cytopathic effect at EC50 concentration after 2nd passage measured after 3 days by MTS assay relative to control
Format: cell-based
Design: scale not given: the % may be the effect or the level left
Conditions: not given
Method in brief: as §1

SMILES	Activity
Cn1cc(-c2ccc(CC(O)c3ccc(-n4cncn4)cc3)c([N+](=O)[O-])c2)cn1 (racemic)	50%
Cc1cc(CCCOc2c(C)cc(-c3noc(C(F)(F)F)n3)cc2C)on1 [PLECONARIL]	100%

Target: T1, VP1 capsid protein (Human rhinovirus sp.)
Test: Inhibition of Rhinovirus B14 capsid infected in human HeLa Rh cells assessed as number of wells with full cytopathic effect at 2 times EC50 concentration after 4th passage measured after 3 days by MTS assay relative to control
Format: cell-based
Design: scale not given: the % may be the effect or the level left
Conditions: not given
Method in brief: as §1

SMILES	Activity
Cn1cc(-c2ccc(CC(O)c3ccc(-n4cncn4)cc3)c([N+](=O)[O-])c2)cn1 (racemic)	50%
Cc1cc(CCCOc2c(C)cc(-c3noc(C(F)(F)F)n3)cc2C)on1 [PLECONARIL]	100%

Target: T1, VP1 capsid protein (Human rhinovirus sp.)
Test: Inhibition of Rhinovirus B14 capsid infected in human HeLa Rh cells assessed as number of wells with full cytopathic effect at 2 times EC50 concentration after 1st passage measured after 3 days by MTS assay relative to control
Format: cell-based
Design: scale not given: the % may be the effect or the level left
Conditions: not given
Method in brief: as §1

SMILES	Activity
Cn1cc(-c2ccc(CC(O)c3ccc(-n4cncn4)cc3)c([N+](=O)[O-])c2)cn1 (racemic)	0%
Cc1cc(CCCOc2c(C)cc(-c3noc(C(F)(F)F)n3)cc2C)on1 [PLECONARIL]	0%

Target: T1, VP1 capsid protein (Human rhinovirus sp.)
Test: Inhibition of capsid of VP1 A150V mutant harboring Rhinovirus B14 assessed as reduction of virus induced cytopathic effect at 4 times EC50 concentration after 4th passage measured after 3 days by MTS assay
Conditions: not given

SMILES	inhibition
Cn1cc(-c2ccc(CC(O)c3ccc(-n4cncn4)cc3)c([N+](=O)[O-])c2)cn1 (racemic)	inactive

Target: T1, VP1 capsid protein (Human rhinovirus sp.)
Test: Inhibition of Rhinovirus B14 capsid infected in human HeLa Rh cells assessed as number of wells with full cytopathic effect at EC50 concentration after 1st passage measured after 3 days by MTS assay relative to control
Format: cell-based
Design: scale not given: the % may be the effect or the level left
Conditions: not given
Method in brief: as §1

SMILES	Activity
Cn1cc(-c2ccc(CC(O)c3ccc(-n4cncn4)cc3)c([N+](=O)[O-])c2)cn1 (racemic)	0%
Cc1cc(CCCOc2c(C)cc(-c3noc(C(F)(F)F)n3)cc2C)on1 [PLECONARIL]	0%

Target: T1, VP1 capsid protein (Human rhinovirus sp.)
Test: Inhibition of Rhinovirus B14 capsid infected in human HeLa Rh cells assessed as number of wells with full cytopathic effect at 4 times EC50 concentration after 1st passage measured after 3 days by MTS assay relative to control
Format: cell-based
Design: scale not given: the % may be the effect or the level left
Conditions: not given
Method in brief: as §1

SMILES	Activity
Cn1cc(-c2ccc(CC(O)c3ccc(-n4cncn4)cc3)c([N+](=O)[O-])c2)cn1 (racemic)	0%
Cc1cc(CCCOc2c(C)cc(-c3noc(C(F)(F)F)n3)cc2C)on1 [PLECONARIL]	0%

Target: T1, VP1 capsid protein (Human rhinovirus sp.)
Test: Inhibition of Rhinovirus B14 capsid infected in human HeLa Rh cells assessed as number of wells with full cytopathic effect at EC50 concentration after 3rd passage measured after 3 days by MTS assay relative to control
Format: cell-based
Design: scale not given: the % may be the effect or the level left
Conditions: not given
Method in brief: as §1

SMILES	Activity
Cn1cc(-c2ccc(CC(O)c3ccc(-n4cncn4)cc3)c([N+](=O)[O-])c2)cn1 (racemic)	75%
Cc1cc(CCCOc2c(C)cc(-c3noc(C(F)(F)F)n3)cc2C)on1 [PLECONARIL]	100%

Target: T1, VP1 capsid protein (Human rhinovirus sp.)
Test: Inhibition of capsid of VP1 C199W mutant harboring Rhinovirus B14 assessed as reduction of virus induced cytopathic effect at 1 times EC50 concentration after 4th passage measured after 3 days by MTS assay
Conditions: not given

SMILES	inhibition
Cn1cc(-c2ccc(CC(O)c3ccc(-n4cncn4)cc3)c([N+](=O)[O-])c2)cn1 (racemic)	Active

Test system: not listed separately
Test: Selectivity index, ratio of CC50 for human HeLa Rh cells to EC50 for Rhinovirus B14 capsid infected in human HeLa Rh cells
Format: toxicity, cell-based
Conditions: read-out: Ratio CC50/EC50
Method in brief: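 SI = CC₅₀/EC₅₀ for RV-B14 in HeLa Rh cells, both from the same 3-day 35 °C MTS CPE assay. CC₅₀ was obtained by light-microscope scoring of compound-treated uninfected cells, and EC₅₀ from MTS dose-response. Both values were derived by logarithmic interpolation and reported as median ± median absolute deviation.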

SMILES	selectivity ratio
Cn1cc(-c2ccc(CC(O)c3ccc(-n4cncn4)cc3)c([N+](=O)[O-])c2)cn1 (racemic)	1420 to 3880
Cc1cc(CCCOc2c(C)cc(-c3noc(C(F)(F)F)n3)cc2C)on1 [PLECONARIL]	> 4040

Target: T1, VP1 capsid protein (Human rhinovirus sp.)
Test: Inhibition of Rhinovirus B14 capsid infected in human HeLa Rh cells assessed as number of wells with full cytopathic effect at EC50 concentration after 4th passage measured after 3 days by MTS assay relative to control
Format: cell-based
Design: scale not given: the % may be the effect or the level left
Conditions: not given
Method in brief: as §1

SMILES	Activity
Cn1cc(-c2ccc(CC(O)c3ccc(-n4cncn4)cc3)c([N+](=O)[O-])c2)cn1 (racemic)	100%
Cc1cc(CCCOc2c(C)cc(-c3noc(C(F)(F)F)n3)cc2C)on1 [PLECONARIL]	100%

Target: T1, VP1 capsid protein (Human rhinovirus sp.)
Test: Inhibition of Rhinovirus B14 capsid infected in human HeLa Rh cells assessed as number of wells with full cytopathic effect at 4 times EC50 concentration after 4th passage measured after 3 days by MTS assay relative to control
Format: cell-based
Design: scale not given: the % may be the effect or the level left
Conditions: not given
Method in brief: as §1

SMILES	Activity
Cn1cc(-c2ccc(CC(O)c3ccc(-n4cncn4)cc3)c([N+](=O)[O-])c2)cn1 (racemic)	0%
Cc1cc(CCCOc2c(C)cc(-c3noc(C(F)(F)F)n3)cc2C)on1 [PLECONARIL]	25%

Target: T1, VP1 capsid protein (Human rhinovirus sp.)
Test: Inhibition of Rhinovirus B14 capsid infected in human HeLa Rh cells assessed as reduction in viral replication at 1 uM administered 2 hrs before infection measured after 8 hrs post infection by RT-qPCR analysis
Format: cell-based
Conditions: not given
Method in brief: as §2

SMILES	inhibition
Cn1cc(-c2ccc(CC(O)c3ccc(-n4cncn4)cc3)c([N+](=O)[O-])c2)cn1 (racemic)	Active
Cc1cc(CCCOc2c(C)cc(-c3noc(C(F)(F)F)n3)cc2C)on1 [PLECONARIL]	Active

Target: T1, VP1 capsid protein (Human rhinovirus sp.)
Test: Inhibition of Rhinovirus B14 capsid infected in human HeLa Rh cells assessed as number of wells with full cytopathic effect at 2 times EC50 concentration after 3rd passage measured after 3 days by MTS assay relative to control
Format: cell-based
Design: scale not given: the % may be the effect or the level left
Conditions: not given
Method in brief: as §1

SMILES	Activity
Cn1cc(-c2ccc(CC(O)c3ccc(-n4cncn4)cc3)c([N+](=O)[O-])c2)cn1 (racemic)	25%
Cc1cc(CCCOc2c(C)cc(-c3noc(C(F)(F)F)n3)cc2C)on1 [PLECONARIL]	100%

Test system: rhinovirus B14
Test: Inhibition of Rhinovirus B14 capsid infected in human HeLa Rh cells assessed as number of wells with full cytopathic effect at 4 times EC50 concentration after 2nd passage measured after 3 days by MTS assay relative to control
Format: functional
Design: scale not given: the % may be the effect or the level left
Conditions: not given
Method in brief: as §1

SMILES	Activity
Cn1cc(-c2ccc(CC(O)c3ccc(-n4cncn4)cc3)c([N+](=O)[O-])c2)cn1 (racemic)	0%
Cc1cc(CCCOc2c(C)cc(-c3noc(C(F)(F)F)n3)cc2C)on1 [PLECONARIL]	0%

Test system: rhinovirus B14
Test: Antiviral activity against Rhinovirus B14 infected in human HeLa Rh cells assessed as reduction in viral replication at 1 uM administered at >= 2 hrs post infection measured after 8 hrs post infection by RT-qPCR analysis
Format: functional, organism-based
Conditions: not given
Method in brief: as §2

SMILES	Activity
Cn1cc(-c2ccc(CC(O)c3ccc(-n4cncn4)cc3)c([N+](=O)[O-])c2)cn1 (racemic)	inactive
Cc1cc(CCCOc2c(C)cc(-c3noc(C(F)(F)F)n3)cc2C)on1 [PLECONARIL]	inactive

Target: T1, VP1 capsid protein (Human rhinovirus sp.)
Test: Inhibition of capsid of VP1 N105S mutant harboring Rhinovirus B14 assessed as reduction of virus induced cytopathic effect at 2 times EC50 concentration after 4th passage measured after 3 days by MTS assay
Conditions: not given

SMILES	inhibition
Cn1cc(-c2ccc(CC(O)c3ccc(-n4cncn4)cc3)c([N+](=O)[O-])c2)cn1 (racemic)	Active

Test system: not listed separately
Test: Cytotoxicity against human HeLa Rh cells assessed as reduction in cell viability after 3 days by MTS assay
Format: cell-based
Conditions: not given

SMILES	CC50 at 72 h
Cn1cc(-c2ccc(CC(O)c3ccc(-n4cncn4)cc3)c([N+](=O)[O-])c2)cn1 (racemic)	256 to 699 µM
Cc1cc(CCCOc2c(C)cc(-c3noc(C(F)(F)F)n3)cc2C)on1 [PLECONARIL]	> 131 µM
